Source: ChEMBL document CHEMBL1123181 (J Med Chem, 1986)

Tests used:
[1] = biological target: T1, Angiotensin-converting enzyme (Oryctolagus cuniculus, UniProt P12822); assay: In vitro inhibition of Angiotensin I converting enzyme activity at pH 8.5 in rabbit lung; format: tissue-based; settings: read-out: I50
T1 sequence (P12822 whole entry): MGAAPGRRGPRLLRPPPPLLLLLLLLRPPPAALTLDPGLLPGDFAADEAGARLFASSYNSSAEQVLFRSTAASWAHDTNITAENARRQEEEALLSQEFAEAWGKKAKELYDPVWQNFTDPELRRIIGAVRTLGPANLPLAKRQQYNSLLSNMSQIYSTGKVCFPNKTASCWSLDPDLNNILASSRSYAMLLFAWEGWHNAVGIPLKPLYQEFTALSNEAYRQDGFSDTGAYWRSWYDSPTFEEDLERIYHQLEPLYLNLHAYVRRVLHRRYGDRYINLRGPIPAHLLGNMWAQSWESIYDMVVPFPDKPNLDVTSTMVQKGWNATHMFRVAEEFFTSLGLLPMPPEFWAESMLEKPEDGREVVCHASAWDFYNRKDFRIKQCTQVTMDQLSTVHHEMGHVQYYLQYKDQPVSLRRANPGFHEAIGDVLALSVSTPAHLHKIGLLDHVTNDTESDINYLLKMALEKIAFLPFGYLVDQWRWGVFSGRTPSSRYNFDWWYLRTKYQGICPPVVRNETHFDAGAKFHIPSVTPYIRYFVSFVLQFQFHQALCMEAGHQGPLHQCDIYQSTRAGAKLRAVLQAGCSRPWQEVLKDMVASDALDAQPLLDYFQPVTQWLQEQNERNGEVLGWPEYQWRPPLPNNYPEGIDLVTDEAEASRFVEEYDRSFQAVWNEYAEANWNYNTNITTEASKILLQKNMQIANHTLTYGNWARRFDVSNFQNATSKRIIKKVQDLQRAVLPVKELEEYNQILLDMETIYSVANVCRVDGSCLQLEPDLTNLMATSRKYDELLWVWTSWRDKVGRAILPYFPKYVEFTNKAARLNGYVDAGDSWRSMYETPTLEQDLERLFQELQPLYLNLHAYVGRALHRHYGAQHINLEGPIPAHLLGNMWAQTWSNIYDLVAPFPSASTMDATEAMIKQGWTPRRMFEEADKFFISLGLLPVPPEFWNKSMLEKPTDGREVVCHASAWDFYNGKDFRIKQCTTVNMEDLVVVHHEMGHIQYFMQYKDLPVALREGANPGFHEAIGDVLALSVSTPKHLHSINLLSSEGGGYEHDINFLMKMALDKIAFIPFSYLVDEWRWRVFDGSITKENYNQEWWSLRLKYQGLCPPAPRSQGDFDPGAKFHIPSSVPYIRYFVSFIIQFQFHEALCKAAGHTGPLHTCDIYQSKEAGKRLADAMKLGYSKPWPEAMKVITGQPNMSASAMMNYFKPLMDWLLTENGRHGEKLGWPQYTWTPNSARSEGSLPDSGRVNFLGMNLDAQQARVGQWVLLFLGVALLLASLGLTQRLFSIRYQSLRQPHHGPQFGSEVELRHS

[2] = biological target: T1, Angiotensin-converting enzyme; assay: In vitro inhibition of Angiotensin I converting enzyme activity in rabbit lung; format: tissue-based; settings: read-out: I50
[3] = biological target: Angiotensin-converting enzyme (Rattus norvegicus) (UniProt P47820); assay: The time to 50% recovery of the angiotensin I response was measured after po administration at 1.5 mg/kg; 10-60
Chain of Angiotensin-converting enzyme (Rattus norvegicus) (P47820 whole entry, looked up): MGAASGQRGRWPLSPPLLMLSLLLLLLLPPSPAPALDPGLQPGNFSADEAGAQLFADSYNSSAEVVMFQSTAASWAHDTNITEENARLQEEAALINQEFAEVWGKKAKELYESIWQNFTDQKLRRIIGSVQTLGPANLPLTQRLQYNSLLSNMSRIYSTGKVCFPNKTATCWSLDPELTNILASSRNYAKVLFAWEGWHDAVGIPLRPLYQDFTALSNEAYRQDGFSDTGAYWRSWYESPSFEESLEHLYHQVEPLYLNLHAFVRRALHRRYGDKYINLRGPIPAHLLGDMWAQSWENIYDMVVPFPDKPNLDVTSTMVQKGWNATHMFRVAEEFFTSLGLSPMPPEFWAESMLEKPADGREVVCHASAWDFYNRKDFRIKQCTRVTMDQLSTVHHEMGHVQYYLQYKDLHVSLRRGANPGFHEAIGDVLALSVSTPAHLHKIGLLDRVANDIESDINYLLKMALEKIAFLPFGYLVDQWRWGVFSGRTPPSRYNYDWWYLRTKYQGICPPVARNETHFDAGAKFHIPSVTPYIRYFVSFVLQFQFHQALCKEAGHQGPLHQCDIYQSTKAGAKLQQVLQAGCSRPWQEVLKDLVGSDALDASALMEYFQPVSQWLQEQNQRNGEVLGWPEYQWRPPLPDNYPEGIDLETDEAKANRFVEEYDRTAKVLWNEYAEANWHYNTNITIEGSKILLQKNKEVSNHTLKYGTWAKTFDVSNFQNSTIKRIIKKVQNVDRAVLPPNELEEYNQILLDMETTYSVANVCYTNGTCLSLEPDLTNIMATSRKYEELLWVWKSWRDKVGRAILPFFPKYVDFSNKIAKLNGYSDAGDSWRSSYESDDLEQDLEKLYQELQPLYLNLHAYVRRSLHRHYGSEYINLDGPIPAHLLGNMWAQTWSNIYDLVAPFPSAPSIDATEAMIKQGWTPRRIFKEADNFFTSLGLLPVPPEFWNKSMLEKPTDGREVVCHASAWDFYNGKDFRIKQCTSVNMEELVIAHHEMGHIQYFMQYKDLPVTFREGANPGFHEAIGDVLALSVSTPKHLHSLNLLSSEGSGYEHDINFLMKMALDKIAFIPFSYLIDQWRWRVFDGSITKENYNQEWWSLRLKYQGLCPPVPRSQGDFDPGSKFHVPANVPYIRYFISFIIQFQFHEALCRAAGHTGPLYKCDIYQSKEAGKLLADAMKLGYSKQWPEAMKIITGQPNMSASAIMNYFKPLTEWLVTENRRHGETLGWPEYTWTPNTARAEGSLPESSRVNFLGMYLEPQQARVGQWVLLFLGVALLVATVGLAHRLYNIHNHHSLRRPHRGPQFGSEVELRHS

[4] = biological target: Angiotensin-converting enzyme (Rattus norvegicus) (UniProt P47820); assay: Percentage inactivation of the angiotensin I induced vasopressor response in normotensive conscious rats after po administration at dose 1.5 mg/kg; 14-16
[5] = system: Rattus norvegicus; assay: Time taken by the compound to change arterial pressure outside the control area at a dose of 50 mg/kg, po; 3-19.5; format: functional, Artery
Summary of the method: (§1)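 Spontaneously hypertensive rats kept on a sodium-deficient diet, single oral dose, arterial pressure and heart rate monitored. Duration is the time pressure lies outside a control area, defined as the means (±2 standard deviations) of arterial pressure and heart rate readings from 45 control rats. Range given across animals.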

[6] = system: Rattus norvegicus; assay: Maximum percent change in mean arterial pressure by the compound over control after po administration at 50 mg/kg dosage; -(31-34); format: functional, Artery
Summary of the method: (§2)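 Spontaneously hypertensive rats kept on a sodium-deficient diet received the agent orally. Value = maximum % change in mean arterial pressure over control. Duration = time outside a control area, defined as the means ±2 SD of arterial pressure and heart rate readings from 45 control rats.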

[7] = biological target: Angiotensin-converting enzyme (Rattus norvegicus) (UniProt P47820); assay: The time to 50% recovery of the angiotensin I response was measured after po administration at 1.5 mg/kg; 70-90
[8] = biological target: Angiotensin-converting enzyme (Rattus norvegicus) (UniProt P47820); assay: Percentage inactivation of the angiotensin I induced vasopressor response in normotensive conscious rats after po administration at dose 1.5 mg/kg; 71-81
[9] = system: Rattus norvegicus; assay: Time taken by the compound to change arterial pressure outside the control area at a dose of 30mg/kg, po; format: functional, Artery
[10] = system: Rattus norvegicus; assay: Maximum percent change in mean arterial pressure by the compound over control after po administration at 30 mg/kg dosage; format: functional, Artery; summary of the method: as §2
[11] = biological target: Angiotensin-converting enzyme (Rattus norvegicus) (UniProt P47820); assay: The time to 50% recovery of the angiotensin I response was measured after po administration at 0.30 mg/kg
[12] = biological target: Angiotensin-converting enzyme (Rattus norvegicus) (UniProt P47820); assay: Percentage inactivation of the angiotensin I induced vasopressor response in normotensive conscious rats after po administration at dose 0.08 mg/kg; 80-85
[13] = system: Rattus norvegicus; assay: Time taken by the compound to change arterial pressure outside the control area at a dose of 100 mg/kg, po; format: functional, Artery; summary of the method: as §1
[14] = system: Rattus norvegicus; assay: Maximum percent change in mean arterial pressure by the compound over control after po administration at 100 mg/kg dosage; format: functional, Artery; summary of the method: as §2
[15] = biological target: Angiotensin-converting enzyme (Rattus norvegicus) (UniProt P47820); assay: The time to 50% recovery of the angiotensin I response was measured after po administration at 0.15 mg/kg; 10-40
[16] = biological target: Angiotensin-converting enzyme (Rattus norvegicus) (UniProt P47820); assay: Percentage inactivation of the angiotensin I induced vasopressor response in normotensive conscious rats after po administration at dose 0.15 mg/kg; 55-76
[17] = system: Rattus norvegicus; assay: Time taken by the compound to change arterial pressure outside the control area at a dose of 100 mg/kg, po; 2-12.5; format: functional, Artery; summary of the method: as §1
[18] = system: Rattus norvegicus; assay: Maximum percent change in mean arterial pressure by the compound over control after po administration at 100 mg/kg dosage; -(15-27); format: functional, Artery; summary of the method: as §2
[19] = system: Rattus norvegicus; assay: The time to 50% recovery of the angiotensin I response was measured after po administration at 0.15 mg/kg; 10-50
[20] = biological target: Angiotensin-converting enzyme (Rattus norvegicus) (UniProt P47820); assay: Percentage inactivation of the angiotensin I induced vasopressor response in normotensive conscious rats after po administration at dose 0.15 mg/kg; 65-69
[21] = system: Rattus norvegicus; assay: Time taken by the compound to change arterial pressure outside the control area at a dose of 100 mg/kg, po; 15->24; format: functional, Artery; summary of the method: as §1
[22] = system: Rattus norvegicus; assay: Maximum percent change in mean arterial pressure by the compound over control after po administration at 100 mg/kg dosage; -(-27-45); format: functional, Artery; summary of the method: as §2
[23] = biological target: Angiotensin-converting enzyme (Rattus norvegicus) (UniProt P47820); assay: The time to 50% recovery of the angiotensin I response was measured after po administration at 0.3 mg/kg; 10-30
[24] = biological target: Angiotensin-converting enzyme (Rattus norvegicus) (UniProt P47820); assay: Percentage inactivation of the angiotensin I induced vasopressor response in normotensive conscious rats after po administration at dose 0.3 mg/kg; 45-50
[25] = biological target: T1, Angiotensin-converting enzyme; assay: Compound was tested in vitro for inhibition of activity of rabbit lung Angiotensin I converting enzyme at pH 8.5; 0.14-10; settings: read-out: I50
[26] = biological target: Angiotensin-converting enzyme (Rattus norvegicus) (UniProt P47820); assay: The time to 50% recovery of the angiotensin I response was measured after po administration at 0.15 mg/kg; 30-100
[27] = biological target: Angiotensin-converting enzyme (Rattus norvegicus) (UniProt P47820); assay: Percentage inactivation of the angiotensin I induced vasopressor response in normotensive conscious rats after po administration at dose 0.15 mg/kg; 64-100
[28] = biological target: Angiotensin-converting enzyme (Rattus norvegicus) (UniProt P47820); assay: The time to 50% recovery of the angiotensin I response was measured after po administration at 0.15 mg/kg; 10-20
[29] = system: Rattus norvegicus; assay: Maximum percent change in mean arterial pressure by the compound over control after ip administration at 100 mg/kg dosage; 9-14; settings: route intraperitoneal
[30] = biological target: Angiotensin-converting enzyme (Rattus norvegicus) (UniProt P47820); assay: Percentage inactivation of the angiotensin I induced vasopressor response in normotensive conscious rats after po administration at dose 0.15 mg/kg
[31] = biological target: Angiotensin-converting enzyme (Rattus norvegicus) (UniProt P47820); assay: The time to 50% recovery of the angiotensin I response was measured after po administration at 0.3 mg/kg
[32] = biological target: Angiotensin-converting enzyme (Rattus norvegicus) (UniProt P47820); assay: Percentage inactivation of the angiotensin I induced vasopressor response in normotensive conscious rats after po administration at dose 0.3 mg/kg; 15-17; settings: at 0.3 mg/kg
[33] = system: Rattus norvegicus; assay: Maximum percent change in mean arterial pressure by the compound over control after po administration at 100 mg/kg dosage; -(-32-40); format: functional, Artery; summary of the method: as §2
[34] = biological target: Angiotensin-converting enzyme (Rattus norvegicus) (UniProt P47820); assay: The time to 50% recovery of the angiotensin I response was measured after po administration at 0.8 mg/kg; 35-50
[35] = biological target: Angiotensin-converting enzyme (Rattus norvegicus) (UniProt P47820); assay: Percentage inactivation of the angiotensin I induced vasopressor response in normotensive conscious rats after po administration at dose 0.80 mg/kg; 50-55
[36] = system: Rattus norvegicus; assay: Time taken by the compound to change arterial pressure outside the control area at a dose of 100 mg/kg, po; 5.5-15; format: functional, Artery; summary of the method: as §1
[37] = system: Rattus norvegicus; assay: Maximum percent change in mean arterial pressure by the compound over control after po administration at 100 mg/kg dosage; -(17-29); format: functional, Artery; summary of the method: as §2
[38] = biological target: Angiotensin-converting enzyme (Rattus norvegicus) (UniProt P47820); assay: The time to 50% recovery of the angiotensin I response was measured after po administration at 0.6 mg/kg; 40-50
[39] = biological target: Angiotensin-converting enzyme (Rattus norvegicus) (UniProt P47820); assay: Percentage inactivation of the angiotensin I induced vasopressor response in normotensive conscious rats after po administration at dose 0.60 mg/kg; 50-55

SMILES: C[C@@H]1SC(=O)[C@@]2(C)Cc3ccccc3CN2C1=O
- IC50 [1]: > 100000 nM
- IC50 [2]: > 100000 nM
- Duration [3]: 10 min
- inhibition [4]: 14%

SMILES: Cc1ccc(N2CC(=O)SC(C)C2=O)cc1 (stereo unspecified)
- IC50 [1]: 26 nM
- IC50 [2]: 85 nM
- Duration [5]: 3 h
- MAP [6]: -31%
- Duration [7]: 70 min
- inhibition [8]: 71%

SMILES: CCOC(=O)[C@H](CCc1ccccc1)N[C@@H](C)C(=O)N1CCC[C@H]1C(=O)O
- Duration [9]: >24 h
- MAP [10]: -38%
- Duration [11]: 210 min
- inhibition [12]: 50%

SMILES: Cc1ccc(N2CC(=O)SCC(C)C2=O)cc1 (stereo unspecified)
- IC50 [1]: 5 nM
- IC50 [2]: 21 nM
- Duration [13]: > 1440 min
- MAP [14]: -37%
- Duration [15]: 10 min
- inhibition [16]: 55%

SMILES: CC1CSC(=O)CN(C2CCCC2)C1=O (stereo unspecified)
- IC50 [1]: 18 nM
- IC50 [2]: 13 nM
- Duration [17]: 2 h
- MAP [18]: -15%
- Duration [19]: 10 min
- inhibition [20]: 65%

SMILES: C[C@@H]1CSC(=O)[C@@H]2Cc3ccccc3CN2C1=O
- IC50 [2]: 12 nM
- Duration [21]: 900 min
- MAP [22]: -27%
- Duration [23]: 10 min
- inhibition [24]: 45%

SMILES: CC1SC(=O)C2CSCN2C1=O (stereo unspecified)
- IC50 [25]: 140 nM
- IC50 [2]: 380 nM

SMILES: C[C@@H]1CSC(=O)[C@@H]2CCCN2C1=O
- IC50 [1]: 17 nM
- IC50 [2]: 26 nM
- Duration [26]: 30 min
- inhibition [27]: 64%

SMILES: O=C1CN(C2CCCC2)C(=O)c2ccccc2S1
- IC50 [1]: 4800 nM
- IC50 [2]: 4500 nM
- Duration [28]: 10 min
- MAP [29]: 9%
- inhibition [30]: 5%

SMILES: C[C@H]1CSC(=O)[C@@H]2Cc3ccccc3CN2C1=O (mixture of isomers)
- Duration [31]: 10 min
- inhibition [32]: 15%

SMILES: COc1cccc2c1SC(=O)CN(C1CCCC1)C2=O
- IC50 [1]: 380 nM
- IC50 [2]: 400 nM
- MAP [33]: -32%
- Duration [13]: >1440 min
- Duration [34]: 35 min
- inhibition [35]: 50%

SMILES: O=C1CN(C2CCCC2)C(=O)c2cccc(Cl)c2S1
- IC50 [1]: 280 nM
- IC50 [2]: 210 nM
- Duration [36]: 5.5 h
- MAP [37]: -17%
- Duration [38]: 40 min
- inhibition [39]: 50%
